According to ChEMBL document CHEMBL1123985, “Oral absorption of cephalosporin antibiotics. 1. Synthesis, biological properties, and oral bioavailability of 7-(arylacetamido)-3-chloro cephalosporins in animals” (J Med Chem, 1988):
≈ marks a conversion by molar mass, not a printed value.

Columns and labels:
[1] = system: Streptococcus pneumoniae; experiment: Minimum inhibitory concentration against park strain of Streptococcus pneumoniae
[2] = system: Staphylococcus aureus; experiment: Minimum inhibitory concentration against V41 strain of Staphylococcus aureus; format: functional
[3] = system: Staphylococcus aureus; experiment: Minimum inhibitory concentration against X1.1 strain of Staphylococcus aureus; format: functional
[4] = system: Klebsiella aerogenes; experiment: Minimum inhibitory concentration against EB17 strain of Enterobacter aerogenes; format: functional
[5] = Oral bioavailability in Rhesus monkey; format: ADME, organism-based, Macaca mulatta; conditions: in vivo
Method in brief: (§1)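 Rhesus monkeys, adult males, six animals per compound, each given drug orally and iv; fasted overnight. Single 30 mg/kg solution doses, by nasogastric tube (in water) or saphenous vein (in isotonic lactated Ringer). Plasma sampled at intervals, frozen at -70 °C, antibacterial activity by microbiological assay. AUC in μg min/mL; oral bioavailability from oral vs iv AUC.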

[6] = system: Klebsiella pneumoniae; experiment: Minimum inhibitory concentration against X68 strain of Klebsiella pneumoniae; format: functional
[7] = system: Staphylococcus aureus; experiment: Minimum inhibitory concentration against S13E strain of Staphylococcus aureus; format: functional
[8] = system: Staphylococcus epidermidis; experiment: Minimum inhibitory concentration against Epil strain of Staphylococcus epidermidis; format: functional
[9] = system: Staphylococcus epidermidis; experiment: Minimum inhibitory concentration against 222 strain of Staphylococcus epidermidis; format: functional
[10] = system: Staphylococcus aureus; experiment: Minimum inhibitory concentration against 3055 strain of Staphylococcus aureus
[11] = (§2) Minimum inhibitory concentration against sens CL strain of Haemophilus influenzae; format: functional
[12] = Minimum inhibitory concentration against N9 strain of Shigella sonnei; format: functional
[13] = Area under plasma concentration vs time curve observed in Rhesus monkeys after, iv administration of single 30 mg/kg dose; format: ADME, organism-based, Macaca mulatta; design: dose 30 mg/kg, route intravenous; conditions: rhesus monkey
Method in brief: as §1

[14] = Dose in urine (24-h urine excretion) in female mongrel dogs after oral administration of single 15 mg/kg dose; format: ADME, organism-based, Canis lupus familiaris; design: dose 15 mg/kg, route oral; conditions: dog
Method in brief: (§3)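 Female mongrel dogs (n=6), bladder catheter; urine collected at intervals after single 15 mg/kg iv or oral solution dose, frozen; antibiotic activity by disk-plate agar diffusion against E. coli MB 3804 with standards in pH 6.0 buffer; percent of dose recovered in urine.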

[15] = system: Canis familiaris; experiment: Area under plasma concentration vs time curve observed in female mongrel dogs after, oral administration of single 15 mg/kg dose; format: ADME, organism-based, Canis lupus familiaris; design: dose 15 mg/kg, route oral; conditions: dog, in vivo
Method in brief: (§4)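 Six female mongrel dogs (14-23 kg) fasted overnight, bladder catheterized; single 15 mg/kg solution doses by stomach tube (in water, total 500 mL) or cephalic vein (saline or pH 6.0 NaCl/phosphate/acetate buffer). Plasma sampled at intervals; activity by disk-plate agar diffusion against E. coli MB 3804, standards in dog serum or buffer. AUC μg min/mL, mean ± SEM; BA from iv vs po AUC and urinary recovery.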

[16] = Oral bioavailability in mouse; format: ADME, organism-based; conditions: in vivo
Method in brief: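 Male Cox mice given water and liquid diet overnight; 20 mg/kg in saline (2 mg/mL) sc or orally; urine from collection cages plus bladder contents over 2 h; activity by agar well assay with Bacillus subtilis ATCC 6633. Bioavailability from percent dose excreted in urine after oral vs parenteral dosing.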

[17] = system: Canis familiaris; experiment: Area under plasma concentration vs time curve observed in female mongrel dogs after, iv administration of single 15 mg/kg dose; format: ADME, organism-based, Canis lupus familiaris; design: dose 15 mg/kg, route intravenous; conditions: dog, in vivo
Method in brief: as §4

[18] = system: Escherichia coli; experiment: Minimum inhibitory concentration against EC14 strain Escherichia coli; format: functional
[19] = Area under plasma concentration vs time curve observed in Rhesus monkeys after oral administration of single 30 mg/kg dose; format: ADME, organism-based, Macaca mulatta; design: dose 30 mg/kg, route oral; conditions: rhesus monkey
Method in brief: as §1

[20] = system: Streptococcus pyogenes; experiment: Minimum inhibitory concentration against C203 strain of Streptococcus pyogenes
[21] = system: Salmonella; experiment: Minimum inhibitory concentration against X514 strain of Salmonella; format: functional
[22] = system: Streptococcus pyogenes; experiment: Minimum inhibitory concentration against Streptococcus pyogenes C203; format: functional
[23] = Dose in urine (24-h urine excretion) in female mongrel dogs after iv administration of single 15 mg/kg dose; format: ADME, organism-based, Canis lupus familiaris; design: dose 15 mg/kg, route intravenous; conditions: dog
Method in brief: as §3

[24] = (§5) Minimum inhibitory concentration against res 76 strain of Haemophilus influenzae; format: functional
[25] = Oral bioavailability in dog (female mongrel); format: ADME, organism-based, Canis lupus familiaris; conditions: in vivo
Method in brief: as §4

[26] = system: Streptococcus pneumoniae; experiment: Minimum inhibitory concentration against Park strain of Streptococcus pneumoniae
[27] = system: Haemophilus influenzae; experiment: as §2; format: functional
[28] = system: Haemophilus influenzae; experiment: as §5; format: functional

Structure (SMILES) | MIC [2] [µg/mL] | MIC [3] [µg/mL] | MIC [4] [µg/mL] | MIC [6] [µg/mL] | MIC [7] [µg/mL] | MIC [8] [µg/mL] | MIC [9] [µg/mL] | MIC [12] [µg/mL] | bioavailability [16] [%] | MIC [18] [µg/mL] | MIC [21] [µg/mL] | MIC [22] [µg/mL] | MIC [26] [µg/mL] | also measured
O=C(Cc1ccccc1)N[C@@H]1C(=O)N2C(C(=O)O)=C(Cl)CS[C@H]12 | 16 (≈ 45.4 µM) | 0.5 (≈ 1.42 µM) | > 128 | 4 (≈ 11.3 µM) | 32 (≈ 90.7 µM) | 2 (≈ 5.67 µM) | 1 (≈ 2.83 µM) | 64 (≈ 181 µM) | 37 | 8 (≈ 22.7 µM) | 4 (≈ 11.3 µM) | 0.125 (≈ 0.354 µM) | 0.125 (≈ 0.354 µM) | MIC [1]: 0.25 µg/mL (≈ 0.709 µM); bioavailability [5]: 15.1%; MIC [10]: 0.5 µg/mL (≈ 1.42 µM); MIC [11]: 1 µg/mL (≈ 2.83 µM); AUC [13]: 58300 ng·h/mL; dose excreted [14]: 15%; AUC [15]: 16200 ng·h/mL; AUC [17]: 97300 ng·h/mL; AUC [19]: 8830 ng·h/mL; MIC [20]: 0.125 µg/mL (≈ 0.354 µM); dose excreted [23]: 67%; MIC [24]: 1 µg/mL (≈ 2.83 µM); bioavailability [25]: 17%
CC1=C(C(=O)O)N2C(=O)[C@@H](NC(=O)COc3ccccc3)[C@H]2SC1 | 32 (≈ 91.9 µM) | 2 (≈ 5.74 µM) | > 128 | > 128 | > 128 | 16 (≈ 45.9 µM) | 4 (≈ 11.5 µM) | > 128 | 37 | > 128 | > 128 | 2 (≈ 5.74 µM) | 2 (≈ 5.74 µM) | MIC [27]: 16 µg/mL (≈ 45.9 µM); MIC [28]: 8 µg/mL (≈ 23 µM)
